Reference: ChEMBL document CHEMBL4257503, “N-Acetyl-3-aminopyrazoles block the non-canonical NF-kB cascade by selectively inhibiting NIK” (Medchemcomm, 2018)

Assays:
[1] = biological target: Mitogen-activated protein kinase kinase kinase 14 (Homo sapiens, UniProt Q99558); assay: Inhibition of recombinant human full-length N-terminal GST-fused/His6-tagged NIK (M1 to P947 residues) expressed in Sf9 insect cells using AKDVDQGSLCTSFVGTLQY peptide as substrate measured after 60 mins by ADP-Glo kinase assay
[2] = biological target: T1, Inhibitor of nuclear factor kappa-B kinase subunit alpha (Homo sapiens, UniProt O15111); assay: Inhibition of recombinant full length human His-tagged IKKalpha expressed in baculovirus expression system using ERLLDDRHDSGLDSMKDEE peptide as substrate measured after 60 mins by ADP-Glo kinase assay
T1 sequence (O15111 whole entry): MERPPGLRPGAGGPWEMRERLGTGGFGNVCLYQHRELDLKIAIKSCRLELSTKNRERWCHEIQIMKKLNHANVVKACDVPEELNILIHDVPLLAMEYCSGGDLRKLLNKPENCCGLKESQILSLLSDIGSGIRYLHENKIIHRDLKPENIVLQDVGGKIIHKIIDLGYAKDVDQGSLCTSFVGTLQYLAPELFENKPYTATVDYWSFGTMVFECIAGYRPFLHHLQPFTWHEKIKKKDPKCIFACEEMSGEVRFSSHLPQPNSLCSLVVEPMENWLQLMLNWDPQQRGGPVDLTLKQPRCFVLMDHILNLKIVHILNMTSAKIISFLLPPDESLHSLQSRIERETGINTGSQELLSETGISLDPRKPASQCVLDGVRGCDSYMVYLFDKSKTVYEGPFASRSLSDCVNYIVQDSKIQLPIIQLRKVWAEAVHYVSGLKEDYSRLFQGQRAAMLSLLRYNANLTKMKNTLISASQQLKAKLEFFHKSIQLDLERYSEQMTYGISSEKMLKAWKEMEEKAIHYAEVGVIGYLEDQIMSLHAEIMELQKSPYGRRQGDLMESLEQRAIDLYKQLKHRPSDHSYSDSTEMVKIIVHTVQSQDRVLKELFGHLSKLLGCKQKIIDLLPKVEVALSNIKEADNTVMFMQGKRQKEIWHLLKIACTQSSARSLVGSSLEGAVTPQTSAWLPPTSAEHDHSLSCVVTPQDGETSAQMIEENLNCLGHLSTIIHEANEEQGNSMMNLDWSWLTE
Summary of the method: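 Recombinant human IKKα, peptide substrate 100 µM, enzyme 8 ng/µL, ATP 1 µM in Tris-HCl pH 7.5 buffer with MgCl2, MnCl2, DTT, Na3VO4, BSA; 25°C, 60 min; ADP-Glo luminescence. Ten concentrations 0.005–100 µM; IC50 by nonlinear regression; means ± SD of three independent experiments.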

[3] = biological target: T2, Inhibitor of nuclear factor kappa-B kinase subunit epsilon (Homo sapiens, UniProt Q14164); assay: Inhibition of recombinant human full-length N-terminal GST-fused/His6-tagged IKKepsilon (M1 to V716 residues) expressed in Sf9 insect cells using ERLLDDRHDSGLDSMKDEE peptide as substrate measured after 60 mins by ADP-Glo kinase assay
T2 sequence (Q14164 whole entry): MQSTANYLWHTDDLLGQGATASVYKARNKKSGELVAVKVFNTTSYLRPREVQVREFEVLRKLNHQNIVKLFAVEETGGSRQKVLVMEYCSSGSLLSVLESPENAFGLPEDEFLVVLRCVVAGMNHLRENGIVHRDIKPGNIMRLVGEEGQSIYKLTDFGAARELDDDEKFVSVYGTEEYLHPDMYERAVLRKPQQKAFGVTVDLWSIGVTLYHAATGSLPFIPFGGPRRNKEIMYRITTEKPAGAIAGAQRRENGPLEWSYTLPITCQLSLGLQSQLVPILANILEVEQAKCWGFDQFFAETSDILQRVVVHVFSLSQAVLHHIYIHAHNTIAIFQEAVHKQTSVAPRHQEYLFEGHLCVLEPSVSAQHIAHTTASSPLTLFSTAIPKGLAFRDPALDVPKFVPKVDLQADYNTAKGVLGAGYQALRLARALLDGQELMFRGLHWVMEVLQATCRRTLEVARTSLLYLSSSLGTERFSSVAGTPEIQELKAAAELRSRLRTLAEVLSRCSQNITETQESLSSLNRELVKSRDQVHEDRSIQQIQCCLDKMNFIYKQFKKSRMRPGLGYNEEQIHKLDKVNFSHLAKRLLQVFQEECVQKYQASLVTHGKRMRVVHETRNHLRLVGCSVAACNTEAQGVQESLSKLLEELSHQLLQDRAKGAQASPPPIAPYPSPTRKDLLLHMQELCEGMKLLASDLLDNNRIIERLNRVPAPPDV

[4] = biological target: T3, Inhibitor of nuclear factor kappa-B kinase subunit beta (Homo sapiens, UniProt O14920); assay: Inhibition of recombinant human full-length N-terminal GST-fused/His6-tagged IKKbeta (M1 to S756 residues) expressed in Sf9 insect cells using ERLLDDRHDSGLDSMKDEE peptide as substrate measured after 60 mins by ADP-Glo kinase assay
T3 sequence (O14920 whole entry): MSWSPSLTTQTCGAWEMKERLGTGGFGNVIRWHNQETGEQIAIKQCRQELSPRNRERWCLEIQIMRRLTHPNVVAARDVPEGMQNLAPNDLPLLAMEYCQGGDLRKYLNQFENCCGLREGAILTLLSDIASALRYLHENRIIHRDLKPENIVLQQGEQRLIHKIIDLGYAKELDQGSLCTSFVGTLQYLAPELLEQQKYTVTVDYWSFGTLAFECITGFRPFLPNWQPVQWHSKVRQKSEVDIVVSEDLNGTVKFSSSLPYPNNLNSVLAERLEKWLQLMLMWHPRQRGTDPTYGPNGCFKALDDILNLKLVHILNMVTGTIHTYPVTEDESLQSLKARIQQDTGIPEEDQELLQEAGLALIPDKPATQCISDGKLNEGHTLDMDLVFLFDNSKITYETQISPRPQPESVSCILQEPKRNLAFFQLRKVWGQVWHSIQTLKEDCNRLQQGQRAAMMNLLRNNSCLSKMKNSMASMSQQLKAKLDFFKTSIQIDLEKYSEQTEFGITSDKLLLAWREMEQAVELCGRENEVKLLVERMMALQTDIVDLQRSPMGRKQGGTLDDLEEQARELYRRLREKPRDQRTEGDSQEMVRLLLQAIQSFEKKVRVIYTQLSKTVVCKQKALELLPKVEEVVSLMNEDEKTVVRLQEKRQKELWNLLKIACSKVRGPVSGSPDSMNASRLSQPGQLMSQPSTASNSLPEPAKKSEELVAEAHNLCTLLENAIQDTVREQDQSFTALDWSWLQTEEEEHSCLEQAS

Chain of Mitogen-activated protein kinase kinase kinase 14 (Q99558 whole entry, the tested form may be a part): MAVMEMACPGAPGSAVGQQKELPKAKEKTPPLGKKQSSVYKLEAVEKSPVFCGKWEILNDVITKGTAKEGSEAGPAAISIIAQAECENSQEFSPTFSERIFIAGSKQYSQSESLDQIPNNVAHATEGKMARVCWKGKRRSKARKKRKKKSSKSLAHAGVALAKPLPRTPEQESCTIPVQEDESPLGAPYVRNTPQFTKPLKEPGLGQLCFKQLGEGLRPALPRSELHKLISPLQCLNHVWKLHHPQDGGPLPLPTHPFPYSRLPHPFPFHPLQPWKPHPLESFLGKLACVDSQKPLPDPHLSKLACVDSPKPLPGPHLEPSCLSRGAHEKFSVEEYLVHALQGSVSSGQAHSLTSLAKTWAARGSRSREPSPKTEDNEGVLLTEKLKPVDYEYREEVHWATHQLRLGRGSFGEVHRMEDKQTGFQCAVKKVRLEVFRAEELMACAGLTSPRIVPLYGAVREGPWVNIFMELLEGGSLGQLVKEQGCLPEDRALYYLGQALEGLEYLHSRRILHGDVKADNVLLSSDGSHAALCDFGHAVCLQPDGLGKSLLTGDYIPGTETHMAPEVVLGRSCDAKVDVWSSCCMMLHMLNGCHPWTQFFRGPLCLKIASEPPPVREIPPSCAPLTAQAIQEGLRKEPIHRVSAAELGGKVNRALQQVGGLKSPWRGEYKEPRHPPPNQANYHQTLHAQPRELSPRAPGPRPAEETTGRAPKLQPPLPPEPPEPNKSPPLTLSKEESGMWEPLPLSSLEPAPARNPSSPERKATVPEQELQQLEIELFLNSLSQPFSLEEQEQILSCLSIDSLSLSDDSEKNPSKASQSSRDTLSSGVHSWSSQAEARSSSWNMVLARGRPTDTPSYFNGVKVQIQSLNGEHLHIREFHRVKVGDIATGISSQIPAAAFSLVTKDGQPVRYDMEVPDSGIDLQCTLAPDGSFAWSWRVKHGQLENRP

IC50 [1]	IC50 [2]	IC50 [3]	IC50 [4]	SMILES
> 100 µM	> 100 µM	> 100 µM	> 100 µM	CCCC(=O)n1nc(C)c(-c2ccc(Cl)c(Cl)c2)c1N
> 100 µM	> 100 µM	> 100 µM	> 100 µM	Cc1cccc(-c2c(N)n[nH]c2C)c1
> 100 µM	> 100 µM	> 100 µM	> 100 µM	CC(=O)n1nc(C)c(-c2cccc(C(F)(F)F)c2)c1N
> 100 µM	> 100 µM	> 100 µM	> 100 µM	Cc1nn(C(=O)OC(C)(C)C)c(N)c1-c1ccc(Cl)c(Cl)c1
> 100 µM	> 100 µM	> 100 µM	> 100 µM	Cc1c(-c2ccc(Cl)c(Cl)c2)c(N)nn1C(=O)c1cccnc1
> 100 µM	> 100 µM	> 100 µM	> 100 µM	Cc1nn(C(=O)C2CC2)c(N)c1-c1ccc(Cl)cc1
> 100 µM	> 100 µM	> 100 µM	> 100 µM	Cc1[nH]nc(N)c1-c1ccc2c(c1)OCO2
12.5 µM	> 100 µM	> 100 µM	47.7 µM	CC(=O)n1nc(N)c(Br)c1C
> 100 µM	> 100 µM	> 100 µM	> 100 µM	Cc1c(-c2ccc(Cl)c(Cl)c2)c(N)nn1C(=O)C1CCC1
> 100 µM	> 100 µM	> 100 µM	50.9 µM	Cc1[nH]nc(N)c1-c1ccc(Cl)c(Cl)c1
> 100 µM	> 100 µM	> 100 µM	> 100 µM	CCc1nn(C(C)=O)c(N)c1-c1ccc(Cl)c(Cl)c1
> 100 µM	> 100 µM	15.4 µM	> 100 µM	Cc1[nH]nc(N)c1-c1ccc(OCc2ccccc2)cc1
> 100 µM	> 100 µM	> 100 µM	> 100 µM	Cc1ccc(-c2c(N)n[nH]c2C)cc1C
> 100 µM	> 100 µM	22.9 µM	13.6 µM	CC(=O)n1nc(C)c(Br)c1N
> 100 µM	> 100 µM	93.4 µM	> 100 µM	Cc1[nH]nc(N)c1-c1cccc(Cl)c1
39.6 µM	> 100 µM	> 100 µM	> 100 µM	CC(=O)n1nc(C)c(-c2ccc(C)c(C)c2)c1N
> 100 µM	> 100 µM	> 100 µM	> 100 µM	Cc1nn(C(=O)c2cccnc2)c(N)c1-c1ccc(Cl)c(Cl)c1
58.2 µM	> 100 µM	> 100 µM	> 100 µM	Cc1nn(C(=O)c2ccncc2)c(N)c1-c1ccc(Cl)c(Cl)c1

IC50 [1]	IC50 [2]	IC50 [3]	IC50 [4]	SMILES
> 100 µM	> 100 µM	> 100 µM	> 100 µM	Cc1[nH]nc(N)c1-c1cccc(OC(F)(F)F)c1
> 100 µM	> 100 µM	> 100 µM	22.9 µM	Cc1[nH]nc(N)c1-c1cc(C(F)(F)F)cc(C(F)(F)F)c1
> 100 µM	> 100 µM	> 100 µM	> 100 µM	Cc1n[nH]c(N)c1-c1ccccc1
> 100 µM	> 100 µM	> 100 µM	> 100 µM	CC(=O)n1nc(N)c(-c2ccc(Cl)c(Cl)c2)c1C
> 100 µM	> 100 µM	> 100 µM	> 100 µM	CCNC(=O)n1nc(C)c(-c2ccc(Cl)c(Cl)c2)c1N
> 100 µM	> 100 µM	> 100 µM	42.8 µM	Cc1[nH]nc(N)c1-c1ccc2ccccc2c1
> 100 µM	> 100 µM	> 100 µM	> 100 µM	Cc1nn(C)c(N)c1-c1ccc(Cl)c(Cl)c1
> 100 µM	> 100 µM	> 100 µM	75.7 µM	Cc1c(N)n[nH]c1-c1ccc(Cl)c(Cl)c1
> 100 µM	89.7 µM	> 100 µM	60.1 µM	Cc1[nH]nc(N)c1-c1ccc(Br)cc1
> 100 µM	> 100 µM	> 100 µM	> 100 µM	CC(=O)n1nc(C)c(-c2cccc(Cl)c2)c1N
> 100 µM	34.9 µM	> 100 µM	> 100 µM	Cc1[nH]nc(NC(=O)C(F)(F)F)c1-c1ccc(Cl)c(Cl)c1
> 100 µM	> 100 µM	> 100 µM	88 µM	Cc1[nH]nc(N)c1-c1cccc(Br)c1
> 100 µM	> 100 µM	> 100 µM	> 100 µM	Cc1ccc(-c2c(N)n[nH]c2C)cc1
> 100 µM	> 100 µM	> 100 µM	> 100 µM	Cc1c(-c2ccc(Cl)c(Cl)c2)c(N)nn1C
41 µM	> 100 µM	> 100 µM	> 100 µM	Cc1nn(C(=O)C2CCCC2)c(N)c1-c1ccc(Cl)c(Cl)c1
> 100 µM	> 100 µM	> 100 µM	22.4 µM	Cc1[nH]nc(N)c1-c1cccc(C(F)(F)F)c1
> 100 µM	> 100 µM	> 100 µM	> 100 µM	CC(=O)n1nc(C)c(-c2ccc(Cl)cc2)c1N
> 100 µM	> 100 µM	> 100 µM	> 100 µM	Cc1[nH]nc(NC(=O)c2ccccn2)c1-c1ccc(Cl)c(Cl)c1
